Bioassay records as filed in PubChem.
The list is not random: actives were taken first. Their share in the collection is about 3.5%.
rCAG binder – binders of r(CAG) RNA repeats, primary screen, biochemical, fluorescence | r(CAG) RNA repeat, TO-PRO-1 dye displacement fluorescence | inhibition, % at 3 µM | 370,000 tested, 1.3% active | AID 651821, 2012;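 active = inhibition above the plate cutoff, the mean of all test compounds on that plate plus 3 SD, cut at about 35% in these data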;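 also: 0% = DMSO alone and 100% = 100 µM mitoxantrone as full dye displacement; higher means more dye released from RNA so lower well fluorescence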
mABHD4 FP – ABHD4 inhibitors, primary screen, biochemical, fluorescence polarization, mouse; (Lyso)-N-acylphosphatidylethanolamine lipase (Mus musculus), Q8VD66; purified mABHD4, FP-Rh probe fluorescence polarization; inhibition, % at 8.92 µM; 370,000 tested, 0.54% active;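 active = inhibition exceeding the mean over every tested compound plus 3 SD, cut at about 30% in these data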;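 also: 0% = plate median of compound wells and 100% = S159A mutant with DMSO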
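Assay system: mABHD4 protein; medium: HEPES pH 7.0, NaCl, Pluronic buffer; dosing: 8.92 µM, single dose; schedule: 45 min + 60 min at 25 °C; signal: FP readout, ex 525 nm / em 598 nm; read-out: normalized percent inhibition of probe labeling; repeats: single replicate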
HTRA1 inh – HTRA1 serine protease inhibitors, primary screen, biochemical, fluorescence polarization, HTS. Q92743. recombinant HTRA1, FP-rhodamine activity-based probe. inhibition, % at 5.96 µM. 340,000 tested, 0.5% active. AID 504803, 2011; in the data active = inhibition above about 36%;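 also: 0% = enzyme with DMSO and 100% = wells lacking enzyme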
PRMT1 FP inh – PRMT1 methyltransferase inhibitors, primary screen, biochemical, fluorescence polarization; recombinant PRMT1, activity-based probe fluorescence polarization; 370,000 tested, 1.3% active; Protein arginine N-methyltransferase 1 (Homo sapiens), Q99873; inhibition, % at 2.79 µM;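 active = inhibition above about 21% made by adding two undisclosed values, limit read from the data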
SIAE inh – human SIAE inhibitors, primary screen, biochemical, fluorescence polarization, FP-Rh probe, 1536-well HTS; Sialate O-acetylesterase (Homo sapiens), Q9HAT2; 370,000 tested, 0.69% active; SIAE FP-Rh probe binding; inhibition, % at 9.66 µM; AID 1053197, 2014;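 active = inhibition above a cutoff: mean of compounds within the control limits plus 3 SD of those, cut at about 17% in these data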;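 also: 0% = plate median of compound wells and 100% = probe without SIAE protein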
Target sequence (Q9HAT2 whole entry, looked up): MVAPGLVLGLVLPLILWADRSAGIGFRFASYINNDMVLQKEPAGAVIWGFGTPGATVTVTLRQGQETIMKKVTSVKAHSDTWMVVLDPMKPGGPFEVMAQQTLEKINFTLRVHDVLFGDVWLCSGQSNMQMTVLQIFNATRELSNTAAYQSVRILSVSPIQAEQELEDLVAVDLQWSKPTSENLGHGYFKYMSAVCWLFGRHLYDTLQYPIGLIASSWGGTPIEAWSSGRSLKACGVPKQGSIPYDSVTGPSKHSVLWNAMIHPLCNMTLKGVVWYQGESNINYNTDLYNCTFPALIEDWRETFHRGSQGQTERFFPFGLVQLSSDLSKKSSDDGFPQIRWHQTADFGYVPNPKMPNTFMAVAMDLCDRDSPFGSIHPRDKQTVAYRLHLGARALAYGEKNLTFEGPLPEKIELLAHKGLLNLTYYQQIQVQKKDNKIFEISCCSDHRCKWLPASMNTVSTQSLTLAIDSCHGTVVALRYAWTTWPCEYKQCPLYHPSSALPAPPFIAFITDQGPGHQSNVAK
TCR-CD3 inh – inhibitors of human TCR-CD3 interaction, primary screen, biochemical, fluorescence, TAMRA-labeled TCR probe; inhibition, % at 9.4 µM; 360,000 tested, 0.37% active;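 also: recombinant mutant TCR 2C K166C tagged with TAMRA read by polarization; 0% = receptor in buffer alone and 100% = receptor with positive control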
HTRA1 inh conf – HTRA1 protease inhibitors, retest, confirmation, biochemical, fluorescence polarization; shares compounds with HTRA1 inh; recombinant HTRA1, FP-rhodamine activity-based probe; inhibition, % at 5.96 µM; 1,600 tested, 66% active;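 active = mean inhibition over three repeats above a set limit taken from the earlier primary screen, cut at about 37% in these data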;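 also: 0% = HTRA1 with DMSO and 100% = wells lacking HTRA1; inhibitors block probe binding so polarization drops and inhibition rises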
BSA probe FL – compounds interfering with TAMRA-BSA probe, counter-screen for TCR-CD3 interaction inhibitor project, biochemical, fluorescence, TAMRA-labeled BSA | shares compounds with TCR-CD3 inh | TAMRA-labeled BSA probe fluorescence counterscreen | inhibition, % at 9.4 µM | 1,200 tested, 10% active; in the data active = inhibition above about 23%;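 also: 0% = buffer low control and 100% = reference high control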
TCR-CD3 conf – TCR-CD3 interaction inhibitors, retest, confirmation, biochemical, fluorescence, TAMRA-labeled TCR probe. inhibition, % at 9.4 µM. AID 652036, 2013. 1,200 tested, 48% active. shares compounds with TCR-CD3 inh. TAMRA-labeled TCR probe fluorescence binding assay
rCAG binder conf – small molecules binding CAG repeat RNA – biochemical, fluorescence, confirmation | r(CAG) RNA repeat, TO-PRO-1 dye displacement fluorescence | shares compounds with rCAG binder | 4,300 tested, 70% active | inhibition, % at 3 µM;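 active = inhibition above a per-plate cutoff, the mean inhibition of sample wells plus 3 SD, cut at about 35% in these data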;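 also: loss of TO-PRO-1 fluorescence as compound displaces dye from 1x1 AA loop RNA; 0% = DMSO only wells and 100% = 100 µM mitoxantrone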
dCAG dye counter – displacement of TO-PRO-1 from CAG DNA duplex, counter-screen for rCAG RNA repeat binder project, biochemical, fluorescence, TO-PRO-1 dye, d(CAG) DNA oligo. inhibition, % at 3 µM. d(CAG) DNA oligo TO-PRO-1 dye displacement. shares compounds with rCAG binder. 4,300 tested, 94% active;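 active = inhibition above its plate's cutoff, the mean test-well inhibition plus 3 SD, cut at about 4.8% in these data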;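 also: 0% = DNA dye mix with DMSO and 100% = 100 µM mitoxantrone; hits displace the dye from DNA and so lower well fluorescence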
PRMT1 confirm – PRMT1 methyltransferase inhibitors, confirmation, biochemical, fluorescence polarization, triplicate | AID 687036, 2013 | 3,300 tested, 42% active | shares compounds with PRMT1 FP inh | inhibition, % at 2.79 µM | recombinant His-PRMT1, activity-based probe fluorescence polarization;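 active = mean inhibition across replicates above the hit cutoff derived for the earlier primary screen, cut at about 22% in these data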
ABHD4 confirm – ABHD4 inhibitors, retest, confirmation, biochemical, fluorescence polarization, mouse; inhibition, % at 8.92 µM; purified mABHD4, FP-Rh probe fluorescence polarization; 1,800 tested, 55% active; shares compounds with mABHD4 FP;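 active = mean inhibition across replicates above the hit cutoff set in the primary screen, cut at about 30% in these data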;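 also: 0% = wild-type ABHD4 with DMSO and 100% = catalytically dead S159A mutant with DMSO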
Active calls of the source: *; . = no result given; + = active, no number. Rule as the data show it, unless noted: active = inhibition above about 19%; inactive = the rest.

SMILES | rCAG binder | mABHD4 FP | HTRA1 inh | PRMT1 FP inh | SIAE inh | TCR-CD3 inh | HTRA1 inh conf | ABHD4 confirm | others
Cc1ccc(S(=O)(=O)/N=C2\C=C(Nc3cccc(C(=O)O)c3)C(=O)c3ccccc32)c(C)c1 | 76* | 47* | 58* | 1 | 16 | 0 | 63* | 101* | rCAG binder conf=83*;dCAG dye counter=50*
O=C(O)c1ccccc1NS(=O)(=O)c1ccc(N/N=C/c2ccc(O)c(O)c2)c([N+](=O)[O-])c1 | 92* | 81* | 66* | 33* | -1 | 19* | 143* | 100* | BSA probe FL=6;TCR-CD3 conf=43*;rCAG binder conf=91*;dCAG dye counter=70*;PRMT1 confirm=40*
CN1CCN(C2=C(Cl)C(=O)c3ccccc3C2=O)CC1 | 11 | 37* | 50* | 18 | 13 | 15 | 48* | 32*
Cc1cccnc1Nc1nc(-c2ccc(O)c(O)c2)cs1 | 38* | 35* | 81* | 10 | -6 | 17 | 70* | 43* | rCAG binder conf=54*;dCAG dye counter=19*
CNC(=O)C(=O)Nc1c(O)c2ccccc2[nH]c1=O | 2 | 5 | 3 | 13 | 9 | 7 | . | .
Oc1ccccc1N=Cc1c(O)ccc2ccccc12 | 5 | 45* | 63* | 13 | 11 | 29* | 78* | 45* | BSA probe FL=-9;TCR-CD3 conf=37*
COc1ccc(NC(=O)NNC(=O)CCn2nc(C)c([N+](=O)[O-])c2C)cc1OC | 1 | 4 | . | -1 | 3 | . | . | .
O=[N+]([O-])c1cc(C(F)(F)F)cc([N+](=O)[O-])c1NN=C1CCCCC1 | 19 | 37* | 42* | 18 | 12 | 10 | 1 | 22
Cc1noc(C)c1S(=O)(=O)NC(=O)C1(C)CCN1C(=O)c1ccccc1CCc1ccccc1 (stereo not drawn) | 31 | 4 | . | -3 | 4 | 6 | . | .
Nc1cccc([N+](=O)[O-])c1 | 1 | 7 | 8 | 2 | 4 | 1 | . | .
COc1ccccc1-c1nnc2n1N=C(c1ccc3c(c1)OCO3)CS2 | 2 | 2 | . | -4 | 3 | . | . | .
CN(C)c1cc2c(c(N(C)C)c1)C(=O)c1ccccc1C2=O | 8 | 41* | 41* | 0 | 0 | -5 | 50* | 33*
O=C(O)c1cc(O)c2c(c1)[C@H]([C@H]1c3cc(C(=O)O)cc(O)c3C(=O)c3c(O[C@@H]4O[C@H](CO)[C@@H](O)[C@H](O)[C@H]4O)cccc31)c1cccc(OC3O[C@H](CO)[C@@H](O)[C@H](O)[C@H]3O)c1C2=O (stereo partly drawn) | 100* | 60* | 40* | 37* | 74* | 137* | 19 | 5 | BSA probe FL=-14;TCR-CD3 conf=135*;rCAG binder conf=99*;dCAG dye counter=90*;PRMT1 confirm=13
COc1ccc(N2CCN(CCCNC(=O)C3CCC(CNc4nc(=S)[nH]c5ccccc45)CC3)CC2)cc1 (stereo not drawn) | -4 | 4 | 5 | 1 | 5 | -13 | . | .
COC(=O)CC[C@H](/C=C/C(=O)OC(C)(C)C)Sc1ccc(C(C)(C)C)cc1 | 1 | -5 | . | 0 | -3 | . | . | .
CCCCCN1CCCCC(NC(=O)C(C)(C)C)C1=O (stereo not drawn) | -1 | 1 | . | -2 | -2 | . | . | .
COC(=O)[C@]12C[C@H](CC(=O)NCCCCc3ccccc3)C(=O)N(Cc3cccc4ccccc34)C1=C[C@H](COCc1ccccc1)O[C@@H]2C | 14 | -9 | . | 6 | -11 | . | . | .
CCOC(=O)[C@]12CCCC3=C1N(CCC3)C(=O)[C@@H](CC(=O)N1CCCC1)C2 | 0 | 3 | . | 2 | -4 | . | . | .
CCc1ccccc1N=C1S/C(=C/c2ccccc2OCC(=O)N2CCOCC2)C(=O)N1C | 11 | -10 | -35 | 1 | -1 | -7 | . | .
COC(=O)[C@]12C[C@H](CC(=O)NCc3cccc4ccccc34)C(=O)N(CCC3=CCCCC3)C1=C[C@H](C(C)C)O[C@@H]2C1CC1 | 7 | 2 | . | -2 | 3 | . | . | .
Cc1c(Br)c(=O)oc2c(Br)c(O)c(O)cc12 | 18 | 51* | 64* | 29* | 13 | 25* | 83* | 53* | BSA probe FL=-9;TCR-CD3 conf=17;PRMT1 confirm=35*
CN(C)c1ccc(C=c2c3cc([N+](=O)[O-])ccc3n3c2cc(-c2ccccc2)[n+]3C)cc1 | 28 | 78* | 92* | 12 | 15 | 57* | 41* | 28
CC(C1SC(=S)NC1=O)C1SC(=S)NC1=O (stereo not drawn) | 16 | 46* | 60* | 89* | -3 | 7 | 47* | 20 | PRMT1 confirm=51*
CC1=C(O)C(=O)C(c2c(C)cc(C)c(Br)c2C)=C(O)C1=O | 25 | 79* | 84* | 25* | 16 | 23* | 74* | 74* | BSA probe FL=0;TCR-CD3 conf=15;PRMT1 confirm=23*
O=C(O)COc1ccccc1/C=N/Nc1ccc(S(=O)(=O)Nc2ccc(Cl)cc2)cc1[N+](=O)[O-] | 84* | 63* | 54* | 5 | 11 | 1 | 88* | 79* | rCAG binder conf=91*;dCAG dye counter=70*
CC(=O)Nc1ccc(S(=O)(=O)Nc2nc3ccccc3nc2N2CCOCC2)cc1 | 3 | 1 | 3 | 6 | -4 | -1 | . | .
CCCC[C@H]1C2CC(OC(=O)Nc3ccc(C#N)cc3)C(C2)[C@H]2CCCCN21 (stereo partly drawn) | 5 | -3 | . | 1 | 0 | . | . | .
